Activity calls are given as the source filed them. The calls are words filed in the database; no cut-off is given here.
How the values were obtained:
Cannabinoid receptor 2 = Cannabinoid receptor 2 (Homo sapiens, UniProt P34972); assay: Displacement of [3H]CP55940 from human CB2 receptor expressed in human HEK293 cells; assay type: cell-based
Method in brief: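 Membranes from HEK-293 cells stably expressing human CB1 or CB2. Compounds displacing >50% at 10 μM got curves at 1–1000 nM. Ki from IC50 via Cheng–Prusoff. Three experiments in duplicate. SI = Ki CB2/Ki CB1.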

Cannabinoid receptor 1 [1] = molecular target: T1, Cannabinoid receptor 1 (Homo sapiens, UniProt P21554); assay: Displacement of [3H]CP55940 from human CB1 receptor expressed in human HEK293 cells; assay type: cell-based
T1 sequence (P21554 whole entry): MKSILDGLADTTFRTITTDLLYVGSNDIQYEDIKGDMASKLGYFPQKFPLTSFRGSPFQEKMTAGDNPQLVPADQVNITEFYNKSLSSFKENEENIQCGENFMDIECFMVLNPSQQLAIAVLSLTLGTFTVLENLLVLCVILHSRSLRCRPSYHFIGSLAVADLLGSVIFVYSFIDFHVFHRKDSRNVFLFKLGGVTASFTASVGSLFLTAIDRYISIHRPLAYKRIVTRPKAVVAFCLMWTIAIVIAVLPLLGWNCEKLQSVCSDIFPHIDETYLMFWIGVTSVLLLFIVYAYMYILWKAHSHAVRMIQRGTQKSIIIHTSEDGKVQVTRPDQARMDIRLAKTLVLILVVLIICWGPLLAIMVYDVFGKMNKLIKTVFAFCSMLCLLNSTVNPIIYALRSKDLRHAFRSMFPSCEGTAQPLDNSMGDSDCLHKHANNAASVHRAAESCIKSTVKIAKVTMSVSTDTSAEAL

[2] = molecular target: Cannabinoid receptor 1 (Mus musculus) (UniProt P47746); assay: Agonist activity at MF1 mouse brain CB1 receptor assessed as induction of [35S]GTPgammaS binding after 60 mins by liquid scintillation counting relative to cannabinoid receptor agonist CP55940; assay type: functional, tissue-based
Cannabinoid receptor 1 (Mus musculus), sequence (P47746 whole entry): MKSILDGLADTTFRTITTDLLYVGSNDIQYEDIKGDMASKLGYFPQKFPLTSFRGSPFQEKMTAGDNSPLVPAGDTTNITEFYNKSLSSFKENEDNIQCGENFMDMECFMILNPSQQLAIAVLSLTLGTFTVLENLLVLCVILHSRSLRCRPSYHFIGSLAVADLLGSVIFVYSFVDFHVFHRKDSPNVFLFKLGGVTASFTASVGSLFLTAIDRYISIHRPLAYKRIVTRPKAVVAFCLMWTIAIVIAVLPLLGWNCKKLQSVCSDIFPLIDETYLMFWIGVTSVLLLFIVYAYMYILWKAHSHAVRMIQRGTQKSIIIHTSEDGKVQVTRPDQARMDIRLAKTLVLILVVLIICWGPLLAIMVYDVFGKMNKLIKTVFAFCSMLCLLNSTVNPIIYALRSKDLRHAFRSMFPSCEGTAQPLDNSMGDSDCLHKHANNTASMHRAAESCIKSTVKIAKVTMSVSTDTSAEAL
Method in brief: (§1)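 [35S]GTPγS binding in buffer of 50 mM Tris-HCl, 50 mM Tris-base, 5 mM MgCl2, 1 mM EDTA, 100 mM NaCl, 1 mM DTT, 0.1% BSA with 0.1 nM [35S]GTPγS and 30 μM GDP. Mouse whole brain membranes (5 μg/well) were preincubated 30 min at 30 °C with adenosine deaminase. CHO-hCB1 membranes were used at 50 μg/well. Test range 1 nM–10 μM. Incubation 60 min at 30 °C, filtration, scintillation counting. Nonspecific binding taken with 30 μM GTPγS. Net stimulation = agonist minus basal. EC50/Emax by sigmoid nonlinear regression.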

Cannabinoid receptor 1 [3] = molecular target: Cannabinoid receptor 1 (Mus musculus, UniProt P47746); assay: Agonist activity at MF1 mouse brain CB1 receptor assessed as induction of [35S]GTPgammaS binding after 60 mins by liquid scintillation counting; assay type: functional, tissue-based; method in brief: as §1
Cannabinoid receptor 1 (Mus musculus, UniProt P47746), sequence (P47746 whole entry): as above

Plasma [4] = assay: Metabolic stability of the compound in human plasma assessed as plasma esterase-mediated compound hydrolysis at 100 uM from 15 to 120 mins by reverse-phase LC-MS analysis; assay type: ADME, cell-free
Method in brief: (§2)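 Citrated human plasma, or water as control, spiked to final 1 × 10⁻⁴ or 2 × 10⁻⁴ M. Incubated at 37 °C for 0, 15, 30, 60, 120 min, stopped with acetonitrile, centrifuged. Supernatant run by reverse-phase LC (C8, methanol/water 92/8) with UV 254 nm and positive-ion MS. Triplicates. AUC(0–120 min) compared by Student's t test.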

CYP3A4 = assay: Metabolic stability assessed as compound remaining at 1 uM after 1 hr by LC-MS analysis in presence of human CYP3A4 and NADPH; assay type: ADME; conditions: human CYP3A4 enzyme, read-out: Stability
Method in brief: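 Recombinant human CYP3A4 at 20 pmol/mL (0.1–0.2 mg/mL protein). Substrate final 1 μM, 0.25% organic solvent. Run with NADPH regenerating system or phosphate buffer instead. Incubated 1 h at 37 °C, stopped with acetonitrile. Percent remaining by MS.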

[5] = Chemical stability of the compound in biological buffer at 2.1 mM at 30 degC after 90 mins by LC-MS/MS analysis; assay type: physicochemical; conditions: 1.5 h, 2100 µM
Method in brief: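 DMSO solution (2.1 mM stock) diluted in GTPγS binding buffer and incubated 90 min at 30 °C. Samples taken at 60 and 90 min and analysed by LC–ESI triple-quadrupole MS (positive mode, C18, acetonitrile/0.1% formic acid gradient) for hydrolysis products.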

Cannabinoid receptor 1 [6] = molecular target: T1, Cannabinoid receptor 1; assay: Antagonist activity at human CB1 receptor expressed in CHO cells assessed as inhibition of CP55940-induced [35S]GTPgammaS binding after 60 mins by liquid scintillation counting; assay type: functional, cell-based
[7] = molecular target: Cannabinoid receptor 1 (Mus musculus) (UniProt P47746); assay: Antagonist activity at MF1 mouse brain CB1 receptor assessed as inhibition of CP55940-induced [35S]GTPgammaS binding at 100 nM after 60 mins by liquid scintillation counting; assay type: functional
Method in brief: (§3)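 Same [35S]GTPγS assay on mouse whole brain membranes (5 μg/well, adenosine deaminase-preincubated). 0.1 nM [35S]GTPγS, 30 μM GDP. Single concentration of test compound, 1 μM or 100 nM, against a log concentration-response curve of CP-55940. Incubation 60 min at 30 °C. Read by filtration and liquid scintillation counting.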

Plasma [8] = assay: Metabolic stability of the compound in human plasma assessed as plasma esterase-mediated compound hydrolysis at 200 uM from 15 to 120 mins by reverse-phase LC-MS analysis; assay type: ADME, cell-free; method in brief: as §2
Cannabinoid receptor 1 [9] = molecular target: T1, Cannabinoid receptor 1; assay: Agonist activity at human CB1 receptor expressed in CHO cells assessed as induction of [35S]GTPgammaS binding after 60 mins by liquid scintillation counting; assay type: functional, cell-based; method in brief: as §1
Homo sapiens = species on record: Homo sapiens; assay: Selectivity index, ratio of Ki for human CB2 receptor to Ki for human CB1 receptor
Method in brief: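 Membranes from HEK-293 cells stably expressing human CB1 or CB2. […] Preliminary screen at 5, 10, 25 μM. Compounds displacing >50% at 10 μM got curves at 1–1000 nM. Ki from IC50 via Cheng–Prusoff. Three experiments in duplicate. SI = Ki CB2/Ki CB1.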

[10] = molecular target: Cannabinoid receptor 1 (Mus musculus) (UniProt P47746); assay: Antagonist activity at MF1 mouse brain CB1 receptor assessed as inhibition of CP55940-induced [35S]GTPgammaS binding at 1 uM after 60 mins by liquid scintillation counting; assay type: functional; method in brief: as §3

Cannabinoid receptor 2, sequence (P34972 whole entry): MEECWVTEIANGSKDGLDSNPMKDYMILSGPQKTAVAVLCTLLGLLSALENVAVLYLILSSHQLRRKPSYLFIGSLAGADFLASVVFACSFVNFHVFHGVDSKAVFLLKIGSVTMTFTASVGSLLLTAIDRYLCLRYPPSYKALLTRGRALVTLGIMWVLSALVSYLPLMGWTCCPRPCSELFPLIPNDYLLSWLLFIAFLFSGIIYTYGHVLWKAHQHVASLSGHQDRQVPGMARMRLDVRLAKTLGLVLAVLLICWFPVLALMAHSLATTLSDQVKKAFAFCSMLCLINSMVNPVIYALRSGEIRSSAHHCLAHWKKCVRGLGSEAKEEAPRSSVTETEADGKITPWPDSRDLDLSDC

## CCCCC/C=C\C/C=C\C/C=C\C/C=C\CCCCOC(CO)CO
Cannabinoid receptor 2
  Ki: > 3000 nM
Cannabinoid receptor 1 [1]
  Ki: 20 nM

## CCCCCc1cc(O)cc(OCCCCCCOC(CO)CO)c1
Cannabinoid receptor 2
  Ki: 910 nM
Cannabinoid receptor 1 [1]
  Ki: 430 nM

## CCCCCCc1ccc(O)cc1OCCCCCCCCCCC(=O)OCC(O)CO (stereo not given)
Cannabinoid receptor 2
  Ki: 4820 nM
Cannabinoid receptor 1 [1]
  Ki: > 10000 nM

## CCCCCCC(C)(C)c1ccc([C@@H]2C[C@H](O)CC[C@H]2CCCO)c(O)c1 [CP-55940]
[2]
  Emax: 104%
Cannabinoid receptor 1 [3]
  EC50: 42 nM

## CCCCCCC(C)(C)c1cc(O)cc(OCCCCCCCCCCC(=O)OC(CO)CO)c1
Plasma [4]
  Stability: Stable
CYP3A4
  remaining at 1 h, 1 µM: 24%
[5]
  Stability: Stable
Cannabinoid receptor 1 [6]
  Activity: inactive
[7]
  Activity: inactive
[2]
  Emax: 14.7%
Plasma [8]
  Stability: Stable
Cannabinoid receptor 1 [9]
  Activity: inactive
Cannabinoid receptor 2
  Ki: 790 nM
Cannabinoid receptor 1 [1]
  Ki: 10 nM
Homo sapiens
  Ratio Ki: 88
Cannabinoid receptor 1 [3]
  EC50: 6.3 nM

## CCCCCCC(C)(C)c1cc(O)cc(OCCCCCCCCCCCCOC(CO)CO)c1
Cannabinoid receptor 2
  Ki: 1670 nM
Cannabinoid receptor 1 [1]
  Ki: 1040 nM

## CCCCCc1cc(O)cc(OCCCCCCCC(=O)OC(CO)CO)c1
Cannabinoid receptor 2
  Ki: 7870 nM
Cannabinoid receptor 1 [1]
  Ki: 5600 nM

## CCCCCCC(C)(C)c1cc(O)cc(OCCCCCCCCOC(CO)CO)c1
Cannabinoid receptor 2
  Ki: 110 nM
Cannabinoid receptor 1 [1]
  Ki: 270 nM

## CCCCCc1cc(O)cc(OCCCCCCCCCCC(=O)OC(CO)CO)c1
Cannabinoid receptor 2
  Ki: 870 nM
Cannabinoid receptor 1 [1]
  Ki: 5600 nM

## CCCCCCc1ccc(OCCCCCCOC(CO)CO)cc1O
Cannabinoid receptor 2
  Ki: 1130 nM
Cannabinoid receptor 1 [1]
  Ki: > 10000 nM

## CCCCCc1cc(O)cc(OCCCCCCCCCCC(=O)OCC(O)CO)c1 (stereo not given)
Cannabinoid receptor 2
  Ki: 7910 nM
Cannabinoid receptor 1 [1]
  Ki: > 10000 nM

## CCCCCc1cc(O)cc(OCCCCCCCCCCCCOC(CO)CO)c1
Cannabinoid receptor 2
  Ki: > 10000 nM
Cannabinoid receptor 1 [1]
  Ki: 3780 nM

## CCCCCc1cc(O)cc(OCCCCCCCCCCOC(CO)CO)c1
Cannabinoid receptor 2
  Ki: > 10000 nM
Cannabinoid receptor 1 [1]
  Ki: > 10000 nM

## CCCCCCC(C)(C)c1cc(O)cc(OCCCCCCOC(CO)CO)c1
Cannabinoid receptor 2
  Ki: 190 nM

## CCCCCCc1ccc(O)cc1OCCCCCCCC(=O)OC(CO)CO
Cannabinoid receptor 2
  Ki: 1800 nM
Cannabinoid receptor 1 [1]
  Ki: 800 nM

## CCCCCCC(C)(C)c1cc(O)cc(OCCCCCCCCCCC(=O)OCC(O)CO)c1 (stereo not given)
Cannabinoid receptor 2
  Ki: 310 nM
Cannabinoid receptor 1 [1]
  Ki: > 10000 nM

## CCCCCCc1ccc(O)cc1OCCCCCCCCCCC(=O)OC(CO)CO
[10]
  Activity: inactive
Cannabinoid receptor 1 [6]
  Activity: inactive
[2]
  Emax: 11.4%
Cannabinoid receptor 1 [9]
  Activity: inactive
Cannabinoid receptor 2
  Ki: 1800 nM
Cannabinoid receptor 1 [1]
  Ki: 60 nM
Homo sapiens
  Ratio Ki: 32
Cannabinoid receptor 1 [3]
  EC50: 78.4 nM

## CCCCCCc1ccc(OCCCCCCCCCCC(=O)OCC(O)CO)cc1O (stereo not given)
Cannabinoid receptor 2
  Ki: 10400 nM
Cannabinoid receptor 1 [1]
  Ki: > 10000 nM

## CCCCCCc1ccc(OCCCCCCCC(=O)OC(CO)CO)cc1O
Cannabinoid receptor 2
  Ki: 7870 nM
Cannabinoid receptor 1 [1]
  Ki: > 10000 nM

## CCCCCCC(C)(C)c1cc(O)cc(OCCCCCCCC(=O)OC(CO)CO)c1
Cannabinoid receptor 2
  Ki: 790 nM
Cannabinoid receptor 1 [1]
  Ki: 1120 nM

## CCCCCc1cc(O)cc(OCCCCCCCCOC(CO)CO)c1
Cannabinoid receptor 2
  Ki: 1160 nM
Cannabinoid receptor 1 [1]
  Ki: 1860 nM

## CCCCCCC(C)(C)c1cc(O)cc(OCCCCCCCCCCCC(=O)OC(CO)CO)c1
Cannabinoid receptor 2
  Ki: 800 nM
Cannabinoid receptor 1 [1]
  Ki: 2710 nM

## CCCCCCc1ccc(OCCCCCCCCCCOC(CO)CO)cc1O
Cannabinoid receptor 2
  Ki: 2390 nM
Cannabinoid receptor 1 [1]
  Ki: > 10000 nM

## CCCCCCc1ccc(OCCCCCCCCCCC(=O)OC(CO)CO)cc1O
Cannabinoid receptor 2
  Ki: 7870 nM
Cannabinoid receptor 1 [1]
  Ki: > 10000 nM

## CCCCCCC(C)(C)c1cc(O)cc(OCCCCCCCCCCOC(CO)CO)c1
Cannabinoid receptor 2
  Ki: 380 nM
Cannabinoid receptor 1 [1]
  Ki: 2940 nM
